Bioassay records from PubChem.
Shown are actives, neighbours in structure and some others; about 2.7% of the full set was active somewhere.
MC4R antagonist – MC4R antagonists of cAMP signaling, primary screen, cell-based, TR-FRET, antagonist arm of biased-ligand search | AID 540295, 2011 | MC4R-expressing cells, MTII-stimulated cAMP, LANCE TR-FRET | inhibition, % at 6.5 µM | hit rate 0.48% among 360,000 | Melanocortin receptor 4 (Homo sapiens), P32245;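 active = inhibition above its plate's cutoff, the mean of tested wells on that plate plus 3 SD, cut at about 29% in these data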
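Assay system: human MC4R-expressing U2OS cells; reagent: Melanotan II stimulation of cells; dosing: 6.5 µM single dose; timing: compound 30 min, challenge 1 h, detection 1 h; signal: TR-FRET cAMP assay; replicates: one well per compound, no replicates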
MC4R barr agon – MC4R agonists recruiting beta-arrestin, primary screen, cell-based, luminescence, agonist arm of biased-ligand search; U2OS MC4R beta-arrestin complementation; percent of melanotan II response, DMSO zero; activation, % at 8.9 µM; hit rate 0.98% among 360,000; AID 540308, 2011;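 active = activation above a per-plate cutoff, the mean activation of sample wells on that plate plus 3 SD, cut at about 8% in these data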
PG9 binder – binders of HIV-1 gp120 antibody PG9, primary screen, biochemical, TR-FRET | hit rate 0.43% among 360,000 | TR-FRET gp120-PG9 antibody binding | inhibition, % at 6.7 µM | AID 624416, 2012; in the data active = inhibition above about 8.5%
Rev-erbA mod – modulators of Rev-erb alpha DNA binding, primary screen, biochemical, FITC-DNA, fluorescence polarization, uHTS; Nuclear receptor subfamily 1 group D member 1 (Homo sapiens), P20393; Rev-erbα–FITC-DNA binding, 90 min; activity, % at 10 µM; hit rate 0.79% among 370,000;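 active = activity above about 14%, limit read from the data; passing the limit was not always enough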
Target sequence (P20393 whole entry, looked up): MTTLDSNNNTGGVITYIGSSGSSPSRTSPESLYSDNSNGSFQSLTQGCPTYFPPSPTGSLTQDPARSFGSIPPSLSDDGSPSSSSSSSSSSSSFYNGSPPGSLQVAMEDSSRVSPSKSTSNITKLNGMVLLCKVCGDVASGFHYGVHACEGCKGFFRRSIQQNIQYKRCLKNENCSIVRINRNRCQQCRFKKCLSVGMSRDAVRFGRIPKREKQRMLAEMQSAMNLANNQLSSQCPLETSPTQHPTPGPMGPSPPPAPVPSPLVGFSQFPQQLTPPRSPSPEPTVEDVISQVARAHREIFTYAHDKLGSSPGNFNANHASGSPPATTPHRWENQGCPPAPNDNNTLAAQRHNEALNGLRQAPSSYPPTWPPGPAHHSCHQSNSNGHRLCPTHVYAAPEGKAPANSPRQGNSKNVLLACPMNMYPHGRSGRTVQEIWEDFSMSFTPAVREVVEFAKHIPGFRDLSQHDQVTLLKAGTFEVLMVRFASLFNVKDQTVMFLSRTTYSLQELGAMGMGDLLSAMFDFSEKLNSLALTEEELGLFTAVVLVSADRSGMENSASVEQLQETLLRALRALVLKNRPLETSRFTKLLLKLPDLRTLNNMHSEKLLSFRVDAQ
NR2E3 ag-1 – inhibitors of NR2E3-RetCOR corepressor binding, primary screen, NR2E3 agonist project, biochemical, TR-FRET, GST-NR2E3, biotin-RetCOR | Photoreceptor-specific nuclear receptor (Homo sapiens), Q9Y5X4 | 1536-well | inhibition of corepressor binding, % at 4.78 µM | hit rate 0.12% among 320,000 | AID 2300, 2010;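 active = percent inhibition above the cutoff of mean plus 3 SD of all tested compounds, set per screening campaign, cut at about 20% in these data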
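Test system – NR2E3–RetCOR corepressor complex · Quantity – NR2E3 fusion 1.35 nM · Buffer or medium – Tris pH 7.5 · Incubation – Compound–protein incubation for 5 h at 4 °C · Technique – TR-FRET, Eu(K)-anti-GST donor, streptavidin-D2 acceptor, ex 340, em 617/671 nm · Evaluation – percent inhibition of 671/617 nm emission ratio versus biotin and DMSO controls · Plate – 1536-well format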
NR2E3 ag-2 – NR2E3 agonists in two-hybrid cells, primary screen, cell-based, luminescence, CHO-S, Gal4-NCOR/VP16-NR2E3; Photoreceptor-specific nuclear receptor (Homo sapiens), Q9Y5X4; luciferase; inhibition of corepressor binding, % at 3.98 µM; hit rate 0.35% among 360,000; AID 602229, 2012;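 active = inhibition above the mean of all tested compounds plus 3 SD, cut at about 70% in these data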;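 note: higher means lower luciferase signal from less NR2E3 corepressor binding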
NR2E3 ag conf – NR2E3 agonist confirmation in cells, cell-based, luminescence, CHO-S two-hybrid; CHO-S mammalian two-hybrid NR2E3-NCOR, luciferase luminescence; AID 624378, 2012; inhibition, % at 3.98 µM; shares compounds with NR2E3 ag-2; hit rate 51% among 2,300;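 active = average inhibition above a cutoff equal to the mean inhibition of all tested compounds plus one SD, cut at about 70% in these data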
GAL4-VP16 luc – GAL4-VP16 reporter modulators, confirmation, counter-screen for NR2E3 agonist project, cell-based, luminescence, CHO-S, high throughput; shares compounds with NR2E3 ag-2; CHO-S GAL4-VP16 luciferase reporter; inhibition, % at 3.98 µM; hit rate 29% among 2,300;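 active = mean inhibition above a cutoff equal to the average over all tested compounds plus one standard deviation, cut at about 70% in these data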;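 note: luciferase from a UAS reporter driven by GAL4-VP16 transactivation; higher means less reporter light so more repression of VP16 activity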
Numbers stand for hits; - = inactive; . = not tested or not shown.

SMILES | MC4R antagonist | MC4R barr agon | PG9 binder | Rev-erbA mod | NR2E3 ag-1 | NR2E3 ag-2 | NR2E3 ag conf | GAL4-VP16 luc
CCN1CCN(CC(=O)Nc2nc3ccccc3s2)CC1 | - | - | - | - | - | - | . | .
Cc1ccc(C(=O)Oc2ccc(/C=C3\C(=N)N4N=C(N5CCOCC5)SC4=NC3=O)cc2)cc1 | - | - | - | - | - | - | . | .
Cc1cc(C(=O)NNc2ccccc2F)no1 | - | - | - | - | - | - | - | -
CCCOc1ccc(CN(CCC#N)C(=S)NC(=O)c2ccccc2)cc1 | - | - | - | - | - | - | - | -
O=C(Nc1ccc(OC(F)F)cc1)Nc1cccc(C(F)(F)F)c1 | - | - | - | - | - | - | - | -
Cc1cccc(-n2ncc3c2CCCC3NC(=O)C2(C(N)=O)CC2)c1C (centres undefined) | - | - | - | - | - | 78 | 77 | -
CCC1CCCCN1C(=O)c1cc(COc2ccc(-n3cncn3)cc2)on1 (centres undefined) | - | - | - | - | - | - | - | -
Cc1cccnc1CN1CCN(C(=O)c2cc(COc3ccc4ncccc4c3)on2)CC1 | - | - | - | - | - | 78 | 99 | 88
NC(=O)c1ccc(N2CCN(S(=O)(=O)c3cccs3)CC2)c([N+](=O)[O-])c1 | - | - | - | - | . | 82 | 95 | 78
CC(=O)NC(=C(Cl)Cl)S(=O)(=O)c1ccccc1 | - | - | - | - | - | - | - | -
CCCCNc1c(-c2ccc(OC)c(SC3CCCCC3)c2)nc2ccc(C)cn12 | - | - | - | - | . | - | - | -
CSc1ccccc1Sc1cc(C(=O)O)c2ccccc2n1 | - | - | - | - | - | - | . | .
CNC(=S)/N=C(\Nc1ccc(C)cc1)c1ccccc1 | - | - | - | - | - | - | . | .
O=S(=O)(Nc1ccc2c(c1)OCCO2)c1cccc2nsnc12 | - | - | - | - | - | - | - | -
Cc1cc(C)nc(SCC(=O)Nc2sc3c(c2C#N)CCC(C)C3)n1 (centres undefined) | - | - | - | - | - | 70.7 | 73.8 | 77.3
Nc1ccc2ccccc2c1C(=O)c1ccccc1 | - | - | - | - | . | - | . | .
S=c1[nH]cnc2scc(-c3ccc(Br)cc3)c12 | - | - | - | - | - | 81 | - | -
O=C(Nc1ccc(OC(F)(F)F)cc1)Nc1cccc([N+](=O)[O-])c1 | - | - | - | - | - | 93.7 | 99.3 | 87.9
CCN(CC(=O)Nc1c(F)cccc1F)C(=O)c1ccc(N2CCCCC2)c([N+](=O)[O-])c1 | - | - | - | - | - | - | - | -
COC1(OC)C(/C=C/c2ccc(C)cc2)C(C#N)(C#N)C1(OC)OC (centres undefined) | - | - | - | - | - | 77 | - | -
COc1ccc(OC)c2c1C(=O)c1ccccc1C2=O | . | . | - | - | - | . | . | .
CCOc1ccc(CN(C)c2ccc(S(=O)(=O)N3CCN(C)CC3)cc2[N+](=O)[O-])cc1OC | - | - | . | . | - | - | 78 | -
COc1ccc2[nH]c(=O)c(-c3nnn(-c4ccc(Cl)nc4)n3)cc2c1 | - | - | . | . | - | - | . | .
COc1cc(CCC(=O)Nc2ncc(C)s2)cc(OC)c1OC | - | - | - | - | - | - | . | .
CCC(O)C1CCN(C(=O)c2cc(COc3ccc4ncccc4c3)on2)CC1 (centres undefined) | - | - | - | - | - | 78 | 96 | 85
SMILES | MC4R antagonist | MC4R barr agon | PG9 binder | Rev-erbA mod | NR2E3 ag-1 | NR2E3 ag-2 | NR2E3 ag conf | GAL4-VP16 luc
Cn1c(=O)[nH]c(=O)c2c1nc(SCCN1CCOCC1)n2Cc1ccccc1 | - | - | - | - | - | - | . | .
Cc1cc(C(=O)NC2CCCc3c2cnn3-c2ccc(C)c(C)c2)n(C)n1 (centres undefined) | - | - | - | - | - | 111 | 98 | 88
CCCCCCCC/C=C\CCCCCCCC(=O)NCCO | - | - | - | - | - | - | . | .
CCOC(=O)Cc1csc(NC(=O)CSc2nnc(-c3ccc(OC)cc3)n2C)n1 | - | - | - | - | - | - | . | .
Cc1ccc2nc(N3C(=O)CNC3=S)sc2c1 | - | - | - | - | - | - | - | -
COc1ccc(NS(=O)(=O)c2ccc3oc(SC)nc3c2)cc1 | - | - | - | - | - | 74 | - | -
CCOc1ccc2ncc(C(=O)c3ccc(OC)cc3)c(N3CCN(CC)CC3)c2c1 | - | - | . | . | - | - | . | .
CC1CN(C(=S)Nc2ccc(F)cc2F)CC(C)O1 (centres undefined) | - | - | - | - | - | - | . | .
Cc1ccc(NC(=O)COc2ccc(N(C)C(=O)C(C)(C)C)cc2)cc1S(=O)(=O)N1CCCCC1 | - | - | - | - | . | - | - | -
CCOC(=O)N1CCN(C(=O)c2cc(COc3ccc4ncccc4c3)on2)CC1 | - | - | - | - | - | - | 83 | 76
CC(CNC(=O)c1cc(COc2ccc3ncccc3c2)on1)c1ccccc1 (centres undefined) | - | - | - | - | - | 105 | 96 | 80
O=C(Cc1cccc2ccccc12)NCC(=O)N1CCN(Cc2cccc(C(F)(F)F)c2)CC1 | - | - | - | - | - | - | - | -
Cc1ccc(S(=O)(=O)N2[C@@H](c3ccc(Cl)c(Cl)c3)C(C(=O)O)=C[C@H]2C(C)(C)C)cc1 | - | - | . | . | . | - | - | -
CCc1nnc(NC(=O)c2cc(C)nc3ccccc23)s1 | - | - | - | - | - | - | . | .
CCC1Oc2ccccc2N(CC(=O)NCCN2C(C)CCCC2C)C1=O (centres undefined) | - | - | - | - | - | - | . | .
Cc1nc2ccccc2cc1OCc1ccc(Cl)cc1 | - | - | - | - | - | 78 | 92 | 73
CCCn1c(N2CCC(Cc3ccccc3)CC2)nc2c1c(=O)[nH]c(=O)n2C | - | - | - | - | - | - | - | -
Cc1nc2ccc(NC(=O)c3cc(S(=O)(=O)N(C)c4ccccc4)ccc3Cl)cc2s1 | - | - | - | - | - | 80 | 91 | 80
